{"data": "Experimental data collected from several papers", "Trpm7": "Transient receptor potential cation channel subfamily M member 7 (Trpm7, Mus musculus, UniProt Q923J1)", "PIK3CA": "Phosphatidylinositol 4,5-bisphosphate 3-kinase catalytic subunit alpha isoform (PIK3CA, Homo sapiens, UniProt P42336)", "NOX5": "NADPH oxidase 5 (NOX5, Homo sapiens, UniProt Q96PH1)", "DNA polymerase catalytic subunit": "DNA polymerase catalytic subunit (Human cytomegalovirus, UniProt P08546)", "Histone acetyltransferase KAT6B": "Histone acetyltransferase KAT6B (Homo sapiens, UniProt Q8WYB5)", "KDR": "Vascular endothelial growth factor receptor 2 (KDR, Homo sapiens, UniProt P35968)", "PIK3CB": "Phosphatidylinositol 4,5-bisphosphate 3-kinase catalytic subunit beta isoform (PIK3CB, Homo sapiens, UniProt P42338)", "note": "Compare with care: the assays were run in different laboratories."}
{"Structure (SMILES)": "N#Cc1ccc(COC[C@H]2O[C@@H](n3c(NCc4ccc(Cl)c(Cl)c4)nc4c(N)ncnc43)[C@H](O)[C@@H]2O)cc1", "target": "Trpm7", "assay": "calcium signal", "IC50 [nM]": 300}
{"Structure (SMILES)": "Cc1nc(Nc2ccc3c(c2)CC(=O)N3)c2ccccc2n1", "target": "PIK3CA", "assay": "enzyme activity, inhibitor, ADP detection", "IC50 [nM]": 56}
{"Structure (SMILES)": "CCCc1c(-c2ccccc2)nn(-c2ccccn2)c1O", "target": "NOX5", "assay": "enzyme activity, inhibitor", "IC50 [nM]": 2200}
{"Structure (SMILES)": "c1ccc2c(c1)CCC[C@H]2Nc1nc2ccccc2[nH]1", "target": "Trpm7", "assay": "calcium signal", "IC50 [nM]": 1130}
{"Structure (SMILES)": "Cc1nc(N(Cc2ccccc2)c2ccc3c(c2)/C(=C/c2ccccc2)C(=O)N3Cc2ccccc2)c2ccccc2n1 (mixture of isomers)", "target": "PIK3CA", "assay": "enzyme activity, inhibitor, ADP detection", "IC50 [nM]": 9.11}
{"Structure (SMILES)": "CN(C)C(=O)CN1CCN(c2cnc3c(cc(C(=O)NCc4ccc(Cl)cc4)c(=O)n3CC(=O)N3CC(C)(F)C3)n2)C1=O", "target": "DNA polymerase catalytic subunit", "assay": "enzyme activity, inhibitor", "IC50 [nM]": 328}
{"Structure (SMILES)": "CCCOc1ccccc1S(=O)(=O)NC(=O)c1cc2c(C)cc(OC)cc2o1", "target": "Histone acetyltransferase KAT6B", "assay": "enzyme activity, inhibitor, TR-FRET", "IC50 [nM]": 61}
{"Structure (SMILES)": "COc1cc2ncnc(Nc3ccc4c(c3)/C(=C/c3cccc(Cl)c3)C(=O)N4C)c2cc1OC", "target": "PIK3CA", "assay": "enzyme activity, inhibitor, ADP detection", "IC50 [nM]": 121}
{"Structure (SMILES)": "CNC(=O)c1cnc(Nc2ccccc2C)c(NC(=O)c2cc(F)cc(C(F)(F)F)c2)c1", "target": "Phosphatidylinositol 4,5-bisphosphate 3-kinase catalytic subunit alpha isoform (PIK3CA, Homo sapiens, UniProt P42336, H1047R)", "assay": "enzyme activity, inhibitor", "setting": "with preincubation", "IC50 [nM]": 334}
{"Structure (SMILES)": "CCOc1cccc(-c2cccc(Cl)c2)c1S(=O)(=O)NC(=O)c1cc2c(C)cc(OC)cc2o1", "target": "Histone acetyltransferase KAT6B", "assay": "enzyme activity, inhibitor, TR-FRET", "IC50 [nM]": 25}
{"Structure (SMILES)": "COc1ccc2[nH]c(C(=O)Nc3nc(CC(=O)O)cs3)cc2c1", "target": "KDR", "assay": "enzyme activity, inhibitor, ELISA", "IC50 [nM]": 921}
{"Structure (SMILES)": "CC(=O)Nc1ccc(Oc2nnc(-c3ccc(Cl)cc3)c3ccccc23)cc1", "target": "KDR", "assay": "cell-free assay, inhibitor", "IC50 [nM]": 548}
{"Structure (SMILES)": "Cc1nc(N(C)c2ccc3c(c2)/C(=C/c2ccccc2Cl)C(=O)N3C)c2ccccc2n1", "target": "PIK3CB", "assay": "enzyme activity, inhibitor, ADP detection", "IC50 [nM]": 117}
{"Structure (SMILES)": "COc1cc(C)c2cc(C(=O)NS(=O)(=O)c3cccc4ccc(C)nc34)oc2c1", "target": "Histone acetyltransferase KAT6B", "assay": "enzyme activity, inhibitor, TR-FRET", "IC50 [nM]": 22}
{"Structure (SMILES)": "Cc1nc(Nc2ccc3c(c2)/C(=C/c2ccccc2Cl)C(=O)N3)c2ccccc2n1", "target": "PIK3CB", "assay": "enzyme activity, inhibitor, ADP detection", "IC50 [nM]": 90.2}
{"Structure (SMILES)": "CC1(F)CN(C(=O)Cn2c(=O)c(C(=O)NCc3ccc(Cl)cc3)cc3nc(N4CCCC4=O)cnc32)C1", "target": "DNA polymerase catalytic subunit", "assay": "enzyme activity, inhibitor", "IC50 [nM]": 207}
{"Structure (SMILES)": "Cc1nc(Nc2ccc3c(c2)C(C)(C)C(=O)N3C)c2ccccc2n1", "target": "PIK3CB", "assay": "enzyme activity, inhibitor, ADP detection", "IC50 [nM]": 182}
{"Structure (SMILES)": "O=c1oc(-c2ccco2)nc2ccccc12", "target": "Cathepsin G (CTSG, Homo sapiens, UniProt P08311)", "assay": "enzyme activity, inhibitor, absorbance", "setting": "pH 7.4", "IC50 [nM]": 840}
{"Structure (SMILES)": "COc1cc(C)c2cc(C(=O)NS(=O)(=O)c3ccc(C)cc3)oc2c1", "target": "Histone acetyltransferase KAT6B", "assay": "enzyme activity, inhibitor, TR-FRET", "IC50 [nM]": 262}
{"Structure (SMILES)": "CNCCN1CCN(c2cnc3c(cc(C(=O)NCc4ccc(Cl)cc4)c(=O)n3CC(=O)N3CC(C)(F)C3)n2)C1=O", "target": "DNA polymerase catalytic subunit", "assay": "enzyme activity, inhibitor", "IC50 [nM]": 571}
{"Structure (SMILES)": "CCOc1cccc(-c2ccccc2)c1S(=O)(=O)NC(=O)c1cc2c(C)cc(OC)cc2o1", "target": "Histone acetyltransferase KAT6B", "assay": "enzyme activity, inhibitor, TR-FRET", "IC50 [nM]": 51}
{"Structure (SMILES)": "Cc1nc(Nc2ccc3c(c2)C(C)(C)C(=O)N3)c2ccccc2n1", "target": "PIK3CB", "assay": "enzyme activity, inhibitor, ADP detection", "IC50 [nM]": 153}
{"Structure (SMILES)": "O=C(NS(=O)(=O)c1ccccc1-c1ccccc1)c1cc2ccc(OCCO)cc2o1", "target": "Histone acetyltransferase KAT6B", "assay": "enzyme activity, inhibitor, TR-FRET", "IC50 [nM]": 5940}
{"Structure (SMILES)": "C[C@H]1COC2=C1C(=O)C(=O)c1c2ccc2c1CCCC2(C)C", "target": "NOX5", "assay": "enzyme activity, inhibitor", "IC50 [nM]": 4300}
{"Structure (SMILES)": "COc1cc(C)c2cc(C(=O)NS(=O)(=O)c3ccc(Cl)cc3)oc2c1", "target": "Histone acetyltransferase KAT6B", "assay": "enzyme activity, inhibitor, TR-FRET", "IC50 [nM]": 237}
{"Structure (SMILES)": "CC(=NNC(N)=S)c1ccc(Nc2nnc(-c3ccc(Cl)cc3)c3ccccc23)cc1", "target": "KDR", "assay": "cell-free assay, inhibitor", "IC50 [nM]": 375}
{"Structure (SMILES)": "COc1cc2ncnc(N(C)c3ccc4c(c3)/C(=C/c3cccc(Cl)c3)C(=O)N4C)c2cc1OC", "target": "PIK3CA", "assay": "enzyme activity, inhibitor, ADP detection", "IC50 [nM]": "> 1000"}
